Several values for one entry are separate records, joined by “and”; a condition that tells them apart may be missing. Equal values may be shown once.
The compounds below were run against Methionine--tRNA ligase, mitochondrial (Homo sapiens) (UniProt Q96GW9) (assay: inhibitors of human mitochondrial MetRS, late-stage follow-up, selectivity assay for T. brucei MetRS inhibitor project, biochemical, radioactivity, round 1 (AID 743061;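 also: 0% = DMSO with full reaction and 100% = DMSO wells lacking tRNA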)). Details: recombinant human mtMetRS, [3H]Met tRNA charging, at 1 µM, stronger effect = higher value.
Method in brief: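 Material – recombinant human mitochondrial methionyl-tRNA synthetase (MetRS) · Input – 13 nM enzyme · Also added – 240 nM [3H]methionine with bulk E. coli tRNA acceptor · Compound dosing – 10 and 1 µM · Schedule – 15 min preincubation, 1 h reaction, room temperature · Detection – scintillation counts of TCA-precipitated charged tRNA on filters · Benchmarks – high DMSO, low without tRNA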

Structure (SMILES)	inhibition
O=C(NCc1nc2ccccc2[nH]1)C1=C[C@@H](C2CC2)C[C@@H](OCc2ccc(CO)cc2)O1	-11.4%
O=C(Cn1cc(C(=O)C(=O)N2CCOCC2)c2ccccc21)NCc1ccccc1	-5.05%
O=C(Cn1cc(C(=O)C(=O)N2CCCC2)c2ccccc21)Nc1ccccc1	-7.71%
COc1ccc(CCN(C(=O)c2cccc(F)c2)C2CC(=O)N(c3ccc(Br)cc3)C2=O)cc1 (stereo not given)	-8.56%
CCc1ccc2c(c1)c1nnc(SCC(=O)Nc3ccc4c(c3)OCO4)nc1n2C	-9.7%
Clc1ccc(OCCSCc2nc3ccccc3[nH]2)cc1	-20%
Cc1[nH]c2ccc(Br)cc2c(=O)c1CN1CCCCCC1	-31.2%
CCN(CC)C(=O)C(=O)c1cn(CC(=O)N2CCCc3ccccc32)c2ccccc12	-14.3%
CC(=O)N(CCc1ccccc1)C1CC(=O)N(c2ccc(Br)cc2)C1=O (stereo not given)	-17.2%
CCN(CCc1nc2ccc(C)cc2[nH]1)C(=O)c1ccc2ncccc2c1	-5.17%
O=C(NCc1nc2ccccc2[nH]1)C1=C[C@H](C2CC2)C[C@H](OCc2ccc(CO)cc2)O1	7.99%
Cc1ccc2[nH]c3nc(SCC(=O)Nc4ccc(C(F)(F)F)cc4)nnc3c2c1	-10%
Clc1ccc(-c2nnc(SCc3nc4ccccc4[nH]3)o2)c(Cl)c1	-3.17%
O=C(Nc1ccc(F)c(Cl)c1)C1CC(=O)n2c(nc3ccccc32)N1 (stereo not given)	-11.1% and -0.44%
O=C(Cn1cc(C(=O)c2ccco2)c2ccccc21)Nc1cccc(C(F)(F)F)c1	2.74%
O=C(NCc1nc2ccccc2[nH]1)C1=C[C@H](c2ccccc2)C[C@H](OCc2ccc(CO)cc2)O1	-8.08%
COc1ccc(CNC(=O)CSc2nnc3c(n2)[nH]c2ccc(F)cc23)cc1	-29.7%
O=C(NCc1nc2ccccc2[nH]1)C1=C[C@@H](c2ccc3c(c2)OCO3)C[C@@H](OCCCCO)O1	-3.63%

Structure (SMILES)	inhibition
CCCCCCCCCC1NC(C(=O)O)Cc2c1[nH]c1ccccc21 (stereo not given)	-2.41%
O=C(CC=NOCc1ccc([N+](=O)[O-])cc1)Nc1ccc(Br)cc1	-22.4%
CC(=O)c1c[nH]c(C(=O)NCc2cccc(C(F)(F)F)c2)c1	-7.99%
O=C(NCCc1nc2ccccc2[nH]1)c1ccc(Cl)c([N+](=O)[O-])c1	2.97%
COc1ccccc1NC(=O)Cn1cc(C(=O)C(=O)N2CCOCC2)c2ccccc21	-9.04%
CCN(CC)C(=O)C(=O)c1cn(CC(=O)Nc2cccc(C(F)(F)F)c2)c2ccccc12	-0.41%
O=C(NCCc1nc2ccccc2[nH]1)c1c(F)cccc1F	0.56%
Cc1cccc2[nH]c(C3CCCN(C(=O)c4cccc5cccnc45)C3)nc12 (stereo not given)	-4.24%
CN1CC(=O)N2C(c3cccc([N+](=O)[O-])c3)c3[nH]c4ccccc4c3C[C@H]2C1=O (stereo not given in full)	-17.1%
Cc1cc2cc(C(=O)N3CCCC(c4nc5ccccc5[nH]4)C3)ccc2o1 (stereo not given)	-13.2%
CCN(CC)C(=O)C(=O)c1cn(CC(=O)Nc2ccccc2OC)c2ccccc12	-10.6%
O=C(C[C@H]1C(=O)N(Cc2ccccc2)C[C@@H]1c1ccc(Br)cc1)Nc1ccc(Br)cc1	-13%
O=C(NCCc1nc2ccccc2[nH]1)c1ccc(Cl)cc1	5.42%
O=C(Cn1cc(C(=O)C2CC2)c2ccccc21)Nc1cccc(C(F)(F)F)c1	0.73%
O=C(NCc1nc2ccccc2[nH]1)C1=C[C@@H](c2ccc(Br)cc2)C[C@@H](OCCCCO)O1	-9.46%
O=C(Cn1cc(C(=O)C(=O)N2CCOCC2)c2ccccc21)Nc1cccc(C(F)(F)F)c1	-22.4%
CN(Cc1cc(Cl)cc(Cl)c1)[C@H]1C[C@H]2c3[nH]c4ccccc4c3CCN2C(=O)[C@H]1CO	14%

Reference: PubChem BioAssay AID743061 (The Scripps Research Institute Molecular Screening Center, 2013)
